Active and inactive are the calls of the source. No cut-off for these calls is given here.
Legend:
Oocyte [1] = test: Activation of rat GABA alpha-1-beta-2-gamma-2 receptor expressed in xenopus oocytes assessed as potentiation of GABA-induced chloride current at 100 uM after 90 secs by two […] electrode voltage clamp assay; format: cell-based
In short: (§1)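 Rat α1, β2, γ2S cRNAs (1:1:10) injected into collagenase-defolliculated Xenopus oocytes, stored at 18 °C in ND96, recorded on days 1–5. Two-microelectrode voltage clamp at −70 mV. Bath: 90 mM NaCl, 1 mM KCl, 1 mM MgCl2, 1 mM CaCl2, 5 mM HEPES, pH 7.4. Cells with maximal currents > 3 μA discarded. Solutions delivered by automated fast perfusion.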

Oocyte [2] = test: Activation of rat GABA alpha-1-beta-2-gamma-2 receptor expressed in xenopus oocytes assessed as potentiation of chloride current at 100 uM after 90 secs by two […] electrode voltage clamp assay; format: cell-based; in short: as §1
Oocyte [3] = test: Activation of rat GABA alpha-1-beta-2-gamma-2 receptor expressed in xenopus oocytes assessed as potentiation of GABA-induced chloride current at 300 uM after 90 secs by two […] electrode voltage clamp assay; format: cell-based; in short: as §1
[4] = (§2) Activation of rat GABA alpha-1-beta-2-gamma-2 receptor expressed in xenopus oocytes assessed as potentiation of GABA-induced chloride current after 90 secs by two […] electrode voltage clamp assay; format: cell-based; settings: Oocyte
In short: (§3)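 Xenopus oocytes injected with rat α1, β2, γ2S cRNAs (1:1:10), kept at 18 °C in ND96, recorded days 1–5. Two-electrode voltage clamp at −70 mV in bath containing 90 mM NaCl, 1 mM KCl, 1 mM MgCl2, 1 mM CaCl2, 5 mM HEPES, pH 7.4. Compound (1–300 μM) preapplied 90 s, then coapplied with GABA EC5–10 by fast perfusion. Values n = 3.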

Oocyte [5] = test: as §2; format: cell-based; in short: as §3
Oocyte [6] = test: Activation of rat GABA alpha-1-beta-2-gamma-2 receptor expressed in xenopus oocytes assessed as potentiation of GABA-induced chloride current at 300 uM after 90 secs by two […] electrode voltage clamp assay relative to control in presence of flumazenil; format: cell-based; in short: as §1
[7] = Displacement of [3H]-flumazenil from GABAA receptor
Oocyte [8] = test: Activation of rat GABA alpha-1-beta-2-gamma-2 receptor expressed in xenopus oocytes assessed as potentiation of GABA-induced chloride current at 100 uM after 90 secs by two […] electrode voltage clamp assay in presence of 1 uM Diazepam; format: cell-based; in short: as §1

Structure (SMILES) | Activity (Oocyte [1]) | Activity (Oocyte [2]) | Activity (Oocyte [3]) | EC50 [4] | Activity (Oocyte [5]) | Activity (Oocyte [6]) | IC50 [7] | Activity (Oocyte [8])
O=C(/C=C/C=C/c1ccc2c(c1)OCO2)N1CCCC1 | -29% | inactive | – | – | – | – | – | –
CC(C)CNC(=O)/C=C/C=C/c1ccc2c(c1)OCO2 | -10% | inactive | – | – | – | – | – | –
O=C(/C=C/C=C/c1ccc2c(c1)OCO2)N1CCCCC1 [PIPERINE] | 226% | inactive | 302% | 52 µM | Dose-dependent effect | 334% | 1200 µM | 391%
O=C(/C=C/CCc1ccc2c(c1)OCO2)N1CCCCC1 [PIPERANINE] | 138% | inactive | 187% | 56 µM | Dose-dependent effect | – | – | –
O=C(CCCC/C=C/c1ccc2c(c1)OCO2)N1CCCCC1 | 32% | inactive | – | – | – | – | – | –

— ChEMBL document CHEMBL1154897, “HPLC-based activity profiling: discovery of piperine as a positive GABA(A) receptor modulator targeting a benzodiazepine-independent binding site” (J Nat Prod, 2010)
